ChEMBL document CHEMBL3872225, “Synthesis, binding assays, cytotoxic activity and docking studies of benzimidazole and benzothiophene derivatives with selective affinity for the CB2 cannabinoid receptor” (Eur J Med Chem, 2016)

What was measured:
[1] = Cytotoxicity against resistant human HCT116 cells assessed as reduction in cell viability measured after 72 hrs by MTT assay; assay type: functional, cell-based; settings: HCT-116, 72 h
How it was run: (§1)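 Cells kept in RPMI 1640 with 5% FBS, penicillin/streptomycin, 37 °C, 5% CO2. Seeded at 10,000 cells/well, then exposed to compounds at 0.001–10 μM in 5% FBS-RPMI for 72 h at 37 °C. MTT added for 4 h, formazan dissolved overnight in 10% SDS/0.1 mM HCl, absorbance read at 570 nm. […] Etoposide as positive control.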

Cannabinoid receptor 2 [2] = target: T1, Cannabinoid receptor 2 (Homo sapiens, UniProt P34972); experiment: Displacement of [3H]CP-55940 from human recombinant CB2 receptor expressed in HEK293 cell membranes incubated for 1.5 hrs
How it was run: (§2)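 Membranes from HEK-293 cells overexpressing human CB1 or CB2 incubated with increasing compound concentrations and 0.5 nM [3H]CP-55,940 at 30 °C for 1.5 h. […] Selectivity index is Ki CB1/Ki CB2.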

[3] = Cytotoxicity against human H1975-1 cells assessed as reduction in cell viability measured after 72 hrs by MTT assay; assay type: functional, cell-based; how it was run: as §1
[4] = Cytotoxicity against African green monkey Vero cells assessed as reduction in cell viability measured after 72 hrs by MTT assay; assay type: toxicity, cell-based; settings: Chlorocebus sabaeus (African green monkey); how it was run: as §1
Cannabinoid receptor 1 = Cannabinoid receptor 1 (Homo sapiens, UniProt P21554); experiment: Displacement of [3H]CP-55940 from human recombinant CB1 receptor expressed in HEK293 cell membranes incubated for 1.5 hrs; how it was run: as §2
Homo sapiens = species on record: Homo sapiens; experiment: Selectivity index, ratio of Ki for displacement of [3H]CP-55940 from human recombinant CB1 receptor to Ki for displacement of [3H]CP-55940 from human recombinant CB2 receptor; how it was run: as §2
Cannabinoid receptor 2 [5] = target: T1, Cannabinoid receptor 2; experiment: Displacement of [3H]CP-55940 from human recombinant CB2 receptor expressed in HEK293 cell membranes at 1 uM incubated for 1.5 hrs relative to control
How it was run: (§3)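 Single-point screen on HEK-293 membranes overexpressing human CB1 or CB2. […] Compounds displacing more than 50% at 1 μM went on to full curves.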

[6] = target: Cannabinoid receptor 1 (CB1) (Homo sapiens, UniProt P21554); experiment: Displacement of [3H]CP-55940 from human recombinant CB1 receptor expressed in HEK293 cell membranes at 1 uM incubated for 1.5 hrs relative to control; settings: probe [3H]CP-55940; how it was run: as §3
[7] = Cytotoxicity against human HeLa cells assessed as reduction in cell viability measured after 72 hrs by MTT assay; assay type: functional, cell-based; how it was run: as §1
[8] = Cytotoxicity against human HL60 cells assessed as reduction in cell viability measured after 72 hrs by MTT assay; assay type: functional, cell-based; settings: HL-60, 72 h; how it was run: as §1

T1 sequence (P34972 whole entry): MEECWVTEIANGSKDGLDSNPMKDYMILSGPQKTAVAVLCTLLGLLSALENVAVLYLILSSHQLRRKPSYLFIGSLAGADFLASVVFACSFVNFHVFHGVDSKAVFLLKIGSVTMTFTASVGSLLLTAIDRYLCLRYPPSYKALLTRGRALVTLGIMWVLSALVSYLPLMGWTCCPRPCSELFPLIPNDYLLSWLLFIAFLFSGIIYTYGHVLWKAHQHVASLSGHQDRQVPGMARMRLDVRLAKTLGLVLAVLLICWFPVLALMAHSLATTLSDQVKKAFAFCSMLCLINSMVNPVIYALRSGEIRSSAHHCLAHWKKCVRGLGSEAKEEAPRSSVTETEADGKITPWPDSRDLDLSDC
Sequence of Cannabinoid receptor 1 (P21554 whole entry): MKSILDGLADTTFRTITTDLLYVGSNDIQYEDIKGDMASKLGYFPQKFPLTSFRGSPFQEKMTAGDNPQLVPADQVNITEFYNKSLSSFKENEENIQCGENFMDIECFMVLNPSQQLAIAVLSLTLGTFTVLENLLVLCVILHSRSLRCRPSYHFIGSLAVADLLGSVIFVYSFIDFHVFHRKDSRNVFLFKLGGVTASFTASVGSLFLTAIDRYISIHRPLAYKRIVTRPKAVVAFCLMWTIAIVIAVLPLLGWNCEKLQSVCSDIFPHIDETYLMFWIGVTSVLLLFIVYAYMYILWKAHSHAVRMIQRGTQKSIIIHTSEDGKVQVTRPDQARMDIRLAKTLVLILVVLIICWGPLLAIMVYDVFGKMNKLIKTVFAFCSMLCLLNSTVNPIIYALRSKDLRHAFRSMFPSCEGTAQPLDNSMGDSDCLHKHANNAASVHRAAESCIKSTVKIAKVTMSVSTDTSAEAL
Sequence of Cannabinoid receptor 1 (CB1) (P21554 whole entry): as above

CCc1sc2ccccc2c1C(=O)c1ccc(OC)cc1
IC50 [1]: > 10 µM | IC50 (Cannabinoid receptor 2 [2]): 6.6 µM | Ki (Cannabinoid receptor 2 [2]): 1.6 µM | IC50 [3]: > 10 µM | IC50 at 72 h [4]: > 10 µM | IC50 (Cannabinoid receptor 1): > 10 µM | Ki (Cannabinoid receptor 1): > 10 µM | Ratio Ki (Homo sapiens): > 6.2 | inhibition (Cannabinoid receptor 2 [5]): > 50% | inhibition at 1.5 h, 1 µM [6]: > 50% | IC50 [7]: > 10 µM | IC50 [8]: 0.046 µM

O=C(c1cccc2ccccc12)n1c(C2CCCC2)nc2ccccc21
IC50 [1]: > 10 µM | IC50 (Cannabinoid receptor 2 [2]): 2.9 µM | Ki (Cannabinoid receptor 2 [2]): 0.7 µM | IC50 [3]: > 10 µM | IC50 at 72 h [4]: > 10 µM | IC50 (Cannabinoid receptor 1): > 10 µM | Ki (Cannabinoid receptor 1): > 10 µM | Ratio Ki (Homo sapiens): > 14 | inhibition (Cannabinoid receptor 2 [5]): > 50% | inhibition at 1.5 h, 1 µM [6]: > 50% | IC50 [7]: > 10 µM | IC50 [8]: 0.106 µM

CC(C)(C)c1nc2ccccc2n1C(=O)c1cccc2ccccc12
IC50 [1]: > 10 µM | IC50 (Cannabinoid receptor 2 [2]): 0.3 µM | Ki (Cannabinoid receptor 2 [2]): 0.08 µM | IC50 [3]: > 10 µM | IC50 at 72 h [4]: > 10 µM | IC50 (Cannabinoid receptor 1): > 10 µM | Ki (Cannabinoid receptor 1): > 10 µM | Ratio Ki (Homo sapiens): > 125 | inhibition (Cannabinoid receptor 2 [5]): > 50% | inhibition at 1.5 h, 1 µM [6]: > 50% | IC50 [7]: > 10 µM | IC50 [8]: 0.13 µM

COc1ccc(C(=O)n2c(-c3ccc(OC)cc3)nc3ccccc32)cc1
IC50 [1]: > 10 µM | IC50 (Cannabinoid receptor 2 [2]): 5.9 µM | Ki (Cannabinoid receptor 2 [2]): 1.5 µM | IC50 [3]: > 10 µM | IC50 at 72 h [4]: > 10 µM | IC50 (Cannabinoid receptor 1): > 10 µM | Ki (Cannabinoid receptor 1): > 10 µM | Ratio Ki (Homo sapiens): > 6.7 | inhibition (Cannabinoid receptor 2 [5]): > 50% | inhibition at 1.5 h, 1 µM [6]: > 50% | IC50 [7]: > 10 µM | IC50 [8]: 0.175 µM

O=C(c1cc2ccccc2s1)c1cccc2ccccc12
IC50 [1]: > 10 µM | IC50 (Cannabinoid receptor 2 [2]): 4.1 µM | Ki (Cannabinoid receptor 2 [2]): 1 µM | IC50 [3]: > 10 µM | IC50 at 72 h [4]: > 10 µM | IC50 (Cannabinoid receptor 1): 4.5 µM | Ki (Cannabinoid receptor 1): 2.7 µM | Ratio Ki (Homo sapiens): 2.7 | inhibition (Cannabinoid receptor 2 [5]): > 50% | inhibition at 1.5 h, 1 µM [6]: > 50% | IC50 [7]: > 10 µM | IC50 [8]: 0.051 µM

COc1ccc(C(=O)n2c(C3CCCCC3)nc3ccccc32)cc1
IC50 [1]: > 10 µM | IC50 (Cannabinoid receptor 2 [2]): 2.8 µM | Ki (Cannabinoid receptor 2 [2]): 0.7 µM | IC50 [3]: > 10 µM | IC50 at 72 h [4]: 1.64 µM | IC50 (Cannabinoid receptor 1): > 10 µM | Ki (Cannabinoid receptor 1): > 10 µM | Ratio Ki (Homo sapiens): > 14 | inhibition (Cannabinoid receptor 2 [5]): > 50% | inhibition at 1.5 h, 1 µM [6]: > 50% | IC50 [7]: > 10 µM | IC50 [8]: 0.085 µM

COc1ccc(C(=O)n2c(C3CCC3)nc3ccccc32)cc1
IC50 [1]: > 10 µM | IC50 (Cannabinoid receptor 2 [2]): 3.6 µM | Ki (Cannabinoid receptor 2 [2]): 0.9 µM | IC50 [3]: > 10 µM | IC50 at 72 h [4]: > 10 µM | IC50 (Cannabinoid receptor 1): > 10 µM | Ki (Cannabinoid receptor 1): > 10 µM | Ratio Ki (Homo sapiens): > 11 | inhibition (Cannabinoid receptor 2 [5]): > 50% | inhibition at 1.5 h, 1 µM [6]: > 50% | IC50 [7]: > 10 µM | IC50 [8]: 0.047 µM

COc1ccc(Cn2c(-c3ccc(OC)cc3)nc3ccccc32)cc1
IC50 [1]: 1.75 µM | IC50 (Cannabinoid receptor 2 [2]): 2.7 µM | Ki (Cannabinoid receptor 2 [2]): 0.7 µM | IC50 [3]: > 10 µM | IC50 at 72 h [4]: > 10 µM | IC50 (Cannabinoid receptor 1): > 10 µM | Ki (Cannabinoid receptor 1): > 10 µM | Ratio Ki (Homo sapiens): > 14 | inhibition (Cannabinoid receptor 2 [5]): > 50% | inhibition at 1.5 h, 1 µM [6]: > 50% | IC50 [7]: 3.06 µM | IC50 [8]: 0.057 µM

CCCCc1nc2ccccc2n1C(=O)c1ccc(OC)cc1
IC50 [1]: > 10 µM | IC50 (Cannabinoid receptor 2 [2]): 6.3 µM | Ki (Cannabinoid receptor 2 [2]): 1.6 µM | IC50 [3]: > 10 µM | IC50 at 72 h [4]: 0.17 µM | IC50 (Cannabinoid receptor 1): > 10 µM | Ki (Cannabinoid receptor 1): > 10 µM | Ratio Ki (Homo sapiens): > 6.25 | inhibition (Cannabinoid receptor 2 [5]): > 50% | inhibition at 1.5 h, 1 µM [6]: > 50% | IC50 [7]: > 10 µM | IC50 [8]: 0.061 µM

O=C(c1cccc2ccccc12)n1c(C2CCCCC2)nc2ccccc21
IC50 [1]: 3.02 µM | IC50 (Cannabinoid receptor 2 [2]): 1.7 µM | Ki (Cannabinoid receptor 2 [2]): 0.4 µM | IC50 [3]: > 10 µM | IC50 at 72 h [4]: > 10 µM | IC50 (Cannabinoid receptor 1): 4.9 µM | Ki (Cannabinoid receptor 1): 2.9 µM | Ratio Ki (Homo sapiens): 7.25 | inhibition (Cannabinoid receptor 2 [5]): > 50% | inhibition at 1.5 h, 1 µM [6]: > 50% | IC50 [7]: > 10 µM | IC50 [8]: 0.22 µM

CC(C)c1nc2ccccc2n1C(=O)c1cccc2ccccc12
IC50 [1]: 4.41 µM | IC50 (Cannabinoid receptor 2 [2]): 2.1 µM | Ki (Cannabinoid receptor 2 [2]): 0.5 µM | IC50 [3]: > 10 µM | IC50 at 72 h [4]: 7.23 µM | IC50 (Cannabinoid receptor 1): > 10 µM | Ki (Cannabinoid receptor 1): > 10 µM | Ratio Ki (Homo sapiens): > 20 | inhibition (Cannabinoid receptor 2 [5]): > 50% | inhibition at 1.5 h, 1 µM [6]: > 50% | IC50 [7]: > 10 µM | IC50 [8]: 0.07 µM
